Test results reported in the array DNA melting data of Ke et al. (doi:10.1101/2024.01.08.574731).

What was measured:
[1] = folding enthalpy; higher = less favourable; fluorescence melt of hairpins on a sequencing array, two-state fit; conditions: sodium 0.088 M
Procedure, shortened: (§1)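 Cy3 signals were normalised both to pre-quench Cy3 and to control constructs. They came from library hairpins carrying annealed Cy3 and quencher oligos on a sequenced MiSeq flow cell, imaged in 50 mM Na-HEPES pH 8.0, 25 mM NaCl, in 2.5 °C steps up to 60 °C. Bootstrapped two-state fits gave melting temperature and folding enthalpy, and four replicates were combined by inverse variance. Fitted temperatures were then raised by 9.35 °C to match UV melts.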

[2] = melting temperature; fluorescence melt of hairpins on a sequencing array, two-state fit, raised by 9.35 °C to match UV melts; conditions: sodium 0.088 M
Procedure, shortened: as §1

Row | Sequence | folding enthalpy [1] | Tm [2]
1 | GCTGACGGAAACGTTGGC ((..(((....)))..)) | -27.3 kcal/mol | 47 °C
2 | GCCTCGCGAAAGCAAAGC ((.(.((....)).).)) | -9.86 kcal/mol | 28.4 °C
3 | GTAGGGGGAAACTCCTGC (.(((.(....).))).) | -20 kcal/mol | 35.5 °C
4 | GCTCGCGAAAGCGCTAGC ((((((....)))..))) | -11.9 kcal/mol | 42.6 °C
5 | GATCTCGGCAGAGATC ((((((....)))))) | -42 kcal/mol | 68.1 °C
6 | GATCTGATGACAGATC ((((((....)))))) | -34.8 kcal/mol | 48.8 °C
7 | GGACGCCCGAAAGGGTCC (((..(((....)))))) | -16.2 kcal/mol | 43.2 °C
8 | GATCTCGTAGGAGATC ((((((....)))))) | -33.9 kcal/mol | 56.6 °C
9 | GTACTCCGAAAGGATTAC (((.(((....))).))) | -29.8 kcal/mol | 37.6 °C
10 | GGGTCCGAAAGGAAGCCC ((((((....)))..))) | -18.8 kcal/mol | 46.9 °C
11 | TTGACGAAAGTCAA (((((....))))) | -21.4 kcal/mol | 54.1 °C
12 | GTACCGGGAAACCGGCAC ((.((((....)))).)) | -17.7 kcal/mol | 47.9 °C
13 | GATCCGTGCCCGGATC ((((((....)))))) | -50.9 kcal/mol | 56.6 °C
14 | GGCTTTCGAAAGAAGCC (((.(((....)))))) | -41.6 kcal/mol | 52.8 °C
15 | GATCCCCGTGGGATC ((((((...)))))) | -27.8 kcal/mol | 65.2 °C
16 | GGAGGTCGAAAGACTTCC (((.(((....))).))) | -37.5 kcal/mol | 53.5 °C
17 | GATACCGAAAGGTTATC ((((((....))).))) | -17.7 kcal/mol | 37.6 °C
18 | GGAGCCCGAAAGGGTTCC (((.(((....))).))) | -25.7 kcal/mol | 68.4 °C
19 | GCGCTCGAAAGAGACGC ((((((....))).))) | -28.6 kcal/mol | 58 °C
20 | GAGGAGGGAAACCTCCCC (.(((((....))))).) | -11.8 kcal/mol | 40.9 °C
21 | GGCGATGGAAACATCACC ((.((((....)))).)) | -30.3 kcal/mol | 46.2 °C
22 | GTCCAATCGAAAGATGAC (((..(((....)))))) | -13.9 kcal/mol | 29.1 °C
23 | GTGGCCCCGAAAGGGCAC (((..(((....)))))) | -15 kcal/mol | 57.5 °C
24 | GATCTTCTTAAGATC ((((((...)))))) | -30.1 kcal/mol | 44.3 °C

Row | Sequence | folding enthalpy [1] | Tm [2]
25 | GCTGTTGGAAACAATAGC (((.(((....))).))) | -31.9 kcal/mol | 47.9 °C
26 | GGGAAGGGAAACCTTCCC (((((((....))))))) | -35.5 kcal/mol | 65.4 °C
27 | GATCTTTAGTAAGATC ((((((....)))))) | -29.9 kcal/mol | 40 °C
28 | GACAGGCCGAAAGGCGTC (((..(((....)))))) | -14.9 kcal/mol | 47.7 °C
29 | GCATTCCGAAAGGATGC (((.(((....)))))) | -30.7 kcal/mol | 53.7 °C
30 | GGATGGGGAAACCCGTTC (.(.(((....))).).) | -16.5 kcal/mol | 36.1 °C
31 | GATCATCTGAATGATC ((((((....)))))) | -33.6 kcal/mol | 46.3 °C
32 | GGCTCCGAAAGGATTGCC ((((((....)))..))) | -19.6 kcal/mol | 48.7 °C
33 | GTCCACTCGAAAGAGGAC (((..(((....)))))) | -23 kcal/mol | 37.4 °C
34 | GAAAAGCGAAAGCTTTC (((.(((....)))))) | -14.2 kcal/mol | 43.5 °C
35 | GATCCGGGTCGGATC ((((((...)))))) | -29.6 kcal/mol | 58.6 °C
36 | GCAGATCGAAAGATTGC (((.(((....)))))) | -23.1 kcal/mol | 44.1 °C
37 | GGCACACGAAAGTGCGCC (((.(((....))).))) | -36.9 kcal/mol | 66.7 °C
38 | GCGTTCGAAAGAACACGC ((((((....)))..))) | -22.1 kcal/mol | 50.5 °C
39 | GTTATTCCGAAAGGAAAC (((..(((....)))))) | -7.61 kcal/mol | 21.5 °C
40 | GCGTTCGAAAGAATCGC ((((((....))).))) | -33.5 kcal/mol | 50.2 °C
41 | GATCCTCCCGAGGATC ((((((....)))))) | -36.9 kcal/mol | 56.4 °C
42 | GGCGCGTCGAAAGACGCC (((..(((....)))))) | -7.03 kcal/mol | 47.8 °C
43 | GTCCACGAAAGTGAGGAC ((((((....)))..))) | -21.9 kcal/mol | 46.4 °C
44 | GTATGGGGAAACCCGTAC (((.(((....))).))) | -34.5 kcal/mol | 49.1 °C
45 | GGAATGGGAAACCGTTCC ((((.((....)).)))) | -39.1 kcal/mol | 50.8 °C
46 | GACCACCCGAAAGGGGTC (((..(((....)))))) | -13.1 kcal/mol | 46.5 °C
47 | GGTAGGGCGAAAGCCACC (((..(((....)))))) | -14 kcal/mol | 41.9 °C
48 | GCGTGATAACGC ((((....)))) | -26.9 kcal/mol | 69.3 °C

Row | Sequence | folding enthalpy [1] | Tm [2]
49 | GATCATCCTTATGATC ((((((....)))))) | -37 kcal/mol | 46.3 °C
50 | GCGGTTGGAAACAACCAC (.(((((....))))).) | -14.8 kcal/mol | 44.8 °C
51 | GTTTATCGAAAGATGAAC (((.(((....))).))) | -31.2 kcal/mol | 43.6 °C
52 | GTGACCGAAAGGTCTCAC ((((((....)))..))) | -10.6 kcal/mol | 41.2 °C
53 | GATCACTTAAGTGATC ((((((....)))))) | -38 kcal/mol | 59.3 °C
54 | CGTGACGGAAACGTACG (((.(((....)))))) | -25.3 kcal/mol | 42.5 °C
55 | GGAACCGAAAGGTCCTCC ((((((....)))..))) | -17.5 kcal/mol | 50.2 °C
56 | GAGCACACGAAAGTGCTC (((..(((....)))))) | -33.4 kcal/mol | 57.8 °C
57 | GCGAAGCGAAAGCTCTGC ((..(((....)))..)) | -7.9 kcal/mol | 39.7 °C
58 | GGTTTAGCGAAAGCTACC (((..(((....)))))) | -12.1 kcal/mol | 32 °C
59 | GGTGACGGAAACATCACC (((((.(....).))))) | -33.1 kcal/mol | 43.7 °C
60 | GGAAGCCCGAAAGGGTCC (((..(((....)))))) | -10.8 kcal/mol | 35.4 °C
61 | GCCCCTGGAAACAGGGAC (.(((((....))))).) | -13.9 kcal/mol | 51.1 °C
62 | TGCCTGAAAAGGCA (((((....))))) | -17.5 kcal/mol | 59.1 °C
63 | GATCGGCTCCCCGATC ((((((....)))))) | -42.1 kcal/mol | 55.2 °C
64 | GTAAGGTCGAAAGACTAC (((..(((....)))))) | -13.1 kcal/mol | 29.1 °C
65 | GGAGCACCGAAAGGTTCC (((..(((....)))))) | -11.3 kcal/mol | 30.2 °C
66 | GCGGCGCGAAAGCTACGC (((..((....))..))) | -28.9 kcal/mol | 61.8 °C
67 | GTCAACGAAAGTTCGAC ((((((....))).))) | -25.7 kcal/mol | 38.4 °C
68 | GCGTTCCTACGC ((((....)))) | -25.2 kcal/mol | 57.9 °C
69 | GTCCTTGAAAAAGGAC ((((((....)))))) | -33.2 kcal/mol | 56 °C
70 | GCTGACGGAAACGCCAGC ((((.((....)).)))) | -42.1 kcal/mol | 55.3 °C
71 | GGATTAGGAAACTAATTC (.(((((....))))).) | -25.2 kcal/mol | 33.9 °C
72 | GATTAGCGAAAGCTCATC (((.(((....))).))) | -19.1 kcal/mol | 38.7 °C

Row | Sequence | folding enthalpy [1] | Tm [2]
73 | GAGGATCCGAAAGGACTC (((..(((....)))))) | -13.3 kcal/mol | 30.6 °C
74 | GTCAGACGAAAGTCAGAC (((.(((....))).))) | -31.5 kcal/mol | 53.6 °C
75 | GCCCTAGGAAACCAGGGC (((((.(....).))))) | -47 kcal/mol | 52.5 °C
76 | GATCGGGAGGCCGATC ((((((....)))))) | -46.1 kcal/mol | 56.2 °C
77 | GCGTTGGAACGC ((((....)))) | -16.5 kcal/mol | 52.4 °C
78 | GAGCGCGAAAGCGTCCTC ((((((....)))..))) | -10 kcal/mol | 42.2 °C
79 | CGTGTGAAAACACG (((((....))))) | -29.3 kcal/mol | 58.6 °C
80 | GATCGGGCGTCCGATC ((((((....)))))) | -37.2 kcal/mol | 58.2 °C
81 | GGCAAACGAAAGTTCGCC (((.(((....))).))) | -47.9 kcal/mol | 53.3 °C
82 | GGAAACGAAAGTTGTCC ((((((....))).))) | -18.2 kcal/mol | 31.5 °C
83 | GGGATCCGAAAGGACCC (((.(((....)))))) | -36.5 kcal/mol | 55.7 °C
84 | GATCGTCGATACGATC ((((((....)))))) | -38.5 kcal/mol | 54.7 °C
85 | GATCGGCTCACCGATC ((((((....)))))) | -38.8 kcal/mol | 57.4 °C
86 | GATCGCAATAGCGATC ((((((....)))))) | -26 kcal/mol | 68.4 °C
87 | GCTCACGAAAGTGACAGC ((((((....)))..))) | -14.8 kcal/mol | 43.2 °C
88 | GCAAAGCGAAAGCGTGGC ((.(.((....)).).)) | -15.9 kcal/mol | 50.6 °C
89 | GGCATAGGAAACTGTGTC (.((.((....)).)).) | -23.9 kcal/mol | 33.5 °C
90 | GCAGGGCGAAAGCGGTGC (((..((....))..))) | -21.4 kcal/mol | 52.8 °C
91 | GATCACGCCTGTGATC ((((((....)))))) | -49.5 kcal/mol | 59.4 °C
92 | GCATAGCGAAAGCAATGC ((((.((....)).)))) | -23.1 kcal/mol | 60.4 °C
93 | GATCGTGAATACGATC ((((((....)))))) | -35 kcal/mol | 61.7 °C
